Assay results from ChEMBL document CHEMBL3259614, “Design, synthesis, and structure-activity relationship studies of novel fused heterocycles-linked triazoles with good activity and water solubility” (J Med Chem, 2014).
pIC50: −log10 of the molar value. In brackets after ≈: the same amount, converted by molar mass.

How the values were obtained:
[1] = tested on: Candida albicans; assay: Antimicrobial activity against Candida albicans SC5314 infected in ICR mouse assessed as mean survival days at 0.32 mg/kg, iv qd for 5 days starting 2 hrs post infection (reference value: 9.0 +/- 0.67 days); type: functional
[2] = tested on: Candida albicans; assay: Antimicrobial activity against Candida albicans SC5314 infected in ICR mouse assessed as mean survival days at 1 mg/kg, iv qd for 5 days starting 2 hrs post infection (reference value: 9.0 +/- 0.67 days); type: functional
[3] = tested on: Candida albicans; assay: Antimicrobial activity against Candida albicans SC5314 infected in ICR mouse assessed as mean survival days at 3.2 mg/kg, iv qd for 5 days starting 2 hrs post infection (reference value: 9.0 +/- 0.67 days); type: functional
[4] = tested on: Candida albicans; assay: Antimicrobial activity against Candida albicans SC5314 infected in ICR mouse assessed as mean survival days at 10 mg/kg, iv qd for 5 days starting 2 hrs post infection (reference value: 9.0 +/- 0.67 days); type: functional
[5] = Cmax in Sprague-Dawley rat at 10 mg/kg, po; type: ADME, organism-based; set-up: dose 10 mg/kg, route oral; settings: in vivo
Procedure, shortened: (§1)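 Male Sprague−Dawley rats (200−250 g), seven per group, dosed orally at 10 mg/kg or intravenously at 3 or 5 mg/kg in 5% DMSO + 5% Tween 80 in 90% saline. Serial retrobulbar blood samples were quantified by LC-MS. Parameters were derived from mean plasma concentrations by noncompartmental analysis. For the disulfate salt, values are based on the active free base measured.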

[6] = Tmax in Sprague-Dawley rat at 10 mg/kg, po; type: ADME, organism-based; set-up: dose 10 mg/kg, route oral; settings: in vivo; procedure, shortened: as §1
[7] = Half life in Sprague-Dawley rat at 10 mg/kg, po; type: ADME, organism-based; set-up: dose 10 mg/kg, route oral; settings: in vivo; procedure, shortened: as §1
[8] = AUC (0 to infinity) in Sprague-Dawley rat at 10 mg/kg, po; type: ADME, organism-based; set-up: time infinity, dose 10 mg/kg, route oral; settings: plasma; procedure, shortened: as §1
[9] = Intrinsic clearance in Sprague-Dawley rat liver microsomes assessed per mg protein at 0.1 uM by LC/MS/MS analysis; type: ADME
Procedure, shortened: (§2)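 Male Sprague−Dawley rat liver microsomes (0.33 mg/mL protein) in 0.1 M Tris-HCl pH 7.4 with 5 mM MgCl₂ and 1 mM NADPH. Compound at a final 0.1 μM (0.01% DMSO, 0.005% BSA), incubated at 37 °C. Samples taken at 0, 7, 17, 30 and 60 min were quenched in methanol, and parent compound was measured by LC/MS/MS. t1/2 and Clint were then calculated.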

[10] = Oral bioavailability in Sprague-Dawley rat at 10 mg/kg; type: ADME, organism-based; settings: in vivo; procedure, shortened: as §1
[11] = Elimination half life in Sprague-Dawley rat liver microsomes at 0.1 uM by LC/MS/MS analysis; type: ADME; settings: read-out: beta t1/2; procedure, shortened: as §2
[12] = tested on: Hepatocyte; assay: Cytotoxicity against rat hepatocytes assessed as reduction in survival rate at 5 to 40 uM after 48 hrs by SRB assay; type: cell-based
[13] = Half life in Sprague-Dawley rat at 5 mg/kg, iv; type: ADME, organism-based; set-up: dose 5 mg/kg, route intravenous; settings: in vivo; procedure, shortened: as §1
[14] = AUC (0 to infinity) in Sprague-Dawley rat at 5 mg/kg, iv; type: ADME, organism-based; set-up: dose 5 mg/kg, route intravenous, time infinity; settings: plasma; procedure, shortened: as §1
[15] = Clearance in Sprague-Dawley rat at 5 mg/kg, iv; type: ADME, organism-based; set-up: dose 5 mg/kg, route intravenous; settings: in vivo; procedure, shortened: as §1
[16] = molecular target: Voltage-gated inwardly rectifying potassium channel KCNH2 (Homo sapiens, UniProt Q12809); assay: Inhibition of human ERG expressed in CHO cells by whole-cell patch clamp assay; type: cell-based
[17] = tested on: Candida albicans; assay: Antimicrobial activity against Candida albicans SC5314 after 24 hrs by serial dilution method; type: functional; settings: SC5314, 24 h
Procedure, shortened: (§3)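 Broth serial dilution MIC in 96-well plates following NCCLS/CLSI methods. Compounds were dissolved in DMSO and serially diluted in growth medium, with incubation at 35 °C. […] C. parapsilosis 22019 served as the quality-control strain in each assay.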

[18] = tested on: Candida albicans; assay: Antimicrobial activity against Candida albicans Y0109 after 24 hrs by serial dilution method; type: functional; settings: Y0109, 24 h; procedure, shortened: as §3
[19] = tested on: Candida parapsilosis; assay: Antimicrobial activity against Candida parapsilosis 22019 after 24 hrs by serial dilution method; type: functional; settings: Lodderomyces parapsilosis, 22019, 24 h; procedure, shortened: as §3
[20] = tested on: Cryptococcus neoformans; assay: Antimicrobial activity against Cryptococcus neoformans 32609 after 72 hrs by serial dilution method; type: functional; settings: Cryptococcus neoformans, 32609, 72 h; procedure, shortened: as §3
[21] = tested on: Nakaseomyces glabratus; assay: Antimicrobial activity against Candida glabrata 537 after 24 hrs by serial dilution method; type: functional; settings: Nakaseomyces glabratus, 537, 24 h; procedure, shortened: as §3
[22] = tested on: Aspergillus fumigatus; assay: Antimicrobial activity against Aspergillus fumigatus 7544 after 48 hrs by serial dilution method; type: functional; settings: Aspergillus fumigatus, 7544, 48 h; procedure, shortened: as §3
[23] = tested on: Candida albicans; assay: Antimicrobial activity against fluconazole-resistant Candida albicans 100 after 24 hrs by serial dilution method; type: functional; settings: Candida albicans, 100, 24 h
Procedure, shortened: (§4)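 Broth serial-dilution MIC in 96-well plates following NCCLS guidance. Compounds were dissolved in DMSO and serially diluted in growth medium. Clinical isolates came from a hospital collection. […] C. parapsilosis ATCC 22019 served as the quality-control strain in each assay.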

[24] = tested on: Candida albicans; assay: Antimicrobial activity against fluconazole-resistant Candida albicans 103 after 24 hrs by serial dilution method; type: functional; settings: Candida albicans, 103, 24 h; procedure, shortened: as §4
[25] = tested on: Candida albicans; assay: Antimicrobial activity against fluconazole-resistant Candida albicans J18 after 24 hrs by serial dilution method; type: functional; settings: J18, 24 h; procedure, shortened: as §4
[26] = tested on: Candida albicans; assay: Antimicrobial activity against fluconazole-resistant Candida albicans J28 after 24 hrs by serial dilution method; type: functional; settings: J28, 24 h; procedure, shortened: as §4
[27] = tested on: Candida albicans; assay: Antimicrobial activity against fluconazole-resistant Candida albicans J38 after 24 hrs by serial dilution method; type: functional; settings: J38, 24 h; procedure, shortened: as §4
[28] = tested on: Candida albicans; assay: Antimicrobial activity against Candida albicans SC5314 infected in ICR mouse assessed as mean survival days at 0.5 mg/kg, po qd for 5 days starting 2 hrs post infection (reference value: 9.0 +/- 0.67 days); type: functional
Procedure, shortened: (§5)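 Reference arm of the systemic C. albicans SC5314 model: female ICR mice (18−22 g, n = 10) were infected iv with 0.2 mL of 5 × 10⁶ CFU/mL. Fluconazole was given orally in distilled water, qd for 5 days from 2 h post-infection. Mean survival days were scored over 30 days.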

[29] = tested on: Candida albicans; assay: Antimicrobial activity against Candida albicans SC5314 infected in ICR mouse assessed as mean survival days at 0.5 mg/kg, po qd for 5 days starting 2 hrs post infection (reference value: 5.2 +/- 2.35 days starting 2 hrs post infection); type: functional; procedure, shortened: as §5
[30] = tested on: Candida albicans; assay: Antimicrobial activity against fluconazole-resistant Candida albicans 103 infected in ICR mouse assessed as mean survival days at 0.5 mg/kg, po qd for 5 days starting 2 hrs post infection (reference value: 1.5 +/- 0.53 days); type: functional

Sequence of Voltage-gated inwardly rectifying potassium channel KCNH2 (Q12809 whole entry): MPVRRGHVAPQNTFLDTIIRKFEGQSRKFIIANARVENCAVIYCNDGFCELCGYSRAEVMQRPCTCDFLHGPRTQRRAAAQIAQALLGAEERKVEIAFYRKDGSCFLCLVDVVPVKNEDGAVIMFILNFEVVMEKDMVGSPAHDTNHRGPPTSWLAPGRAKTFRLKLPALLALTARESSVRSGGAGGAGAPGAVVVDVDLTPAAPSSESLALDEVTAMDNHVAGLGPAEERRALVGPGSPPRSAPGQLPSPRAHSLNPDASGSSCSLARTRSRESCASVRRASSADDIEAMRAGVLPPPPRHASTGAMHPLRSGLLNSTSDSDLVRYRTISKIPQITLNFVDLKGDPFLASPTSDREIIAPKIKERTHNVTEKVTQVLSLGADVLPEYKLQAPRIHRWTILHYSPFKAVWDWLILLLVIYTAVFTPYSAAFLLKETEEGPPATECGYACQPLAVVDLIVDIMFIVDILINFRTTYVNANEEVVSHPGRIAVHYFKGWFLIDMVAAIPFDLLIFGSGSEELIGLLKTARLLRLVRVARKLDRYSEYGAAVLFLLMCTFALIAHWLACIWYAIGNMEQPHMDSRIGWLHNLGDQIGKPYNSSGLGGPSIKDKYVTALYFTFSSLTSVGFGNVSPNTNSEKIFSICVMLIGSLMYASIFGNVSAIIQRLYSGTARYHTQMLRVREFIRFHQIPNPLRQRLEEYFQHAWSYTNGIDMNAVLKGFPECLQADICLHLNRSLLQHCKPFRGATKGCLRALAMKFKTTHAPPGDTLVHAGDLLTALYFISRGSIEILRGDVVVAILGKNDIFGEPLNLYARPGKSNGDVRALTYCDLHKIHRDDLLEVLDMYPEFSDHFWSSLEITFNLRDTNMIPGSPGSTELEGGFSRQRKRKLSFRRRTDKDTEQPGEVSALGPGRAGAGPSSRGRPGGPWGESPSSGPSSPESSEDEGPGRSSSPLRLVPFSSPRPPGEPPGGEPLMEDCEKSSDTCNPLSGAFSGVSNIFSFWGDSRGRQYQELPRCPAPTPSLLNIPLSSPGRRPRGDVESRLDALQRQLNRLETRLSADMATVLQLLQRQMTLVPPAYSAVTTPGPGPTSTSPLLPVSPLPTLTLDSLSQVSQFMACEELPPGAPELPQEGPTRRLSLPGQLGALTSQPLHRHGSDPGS

With `C[C@@H](N1CCc2nc(-c3cncnc3)sc2C1)[C@](O)(Cn1cncn1)c1ccc(F)cc1F.O.O=S(=O)(O)O` the Survival [1] was 8.8 days, the Survival [2] was 7.8 days and the Survival [3] was 9.8 days. For the same molecule, the Survival [4] was 11.1 days, the Cmax [5] was 164 ng/mL and the Tmax [6] was 15 min. For the same molecule, the half-life [7] was 27.6 min, the AUC(0-inf) [8] was 141 ng·h/mL and the microsomal CLint at 0.1 µM [9] was 65 µL/min/mg. For the same molecule, the bioavailability [10] was 5.8%, the half-life at 0.1 µM [11] was 32.4 min and the Activity [12] was “Non-toxic”. For the same molecule, the half-life [13] was 25.2 min, the AUC(0-inf) [14] was 1190 ng·h/mL and the clearance [15] was 72.5 mL/min/kg.
Molecule `CCC(C)n1ncn(-c2ccc(N3CCN(c4ccc(OCC5COC(Cn6cncn6)(c6ccc(Cl)cc6Cl)O5)cc4)CC3)cc2)c1=O` (racemic) [ITRACONAZOLE] has a pIC50 [16] of under 4.40.
`OC(Cn1cncn1)(Cn1cncn1)c1ccc(F)cc1F` [FLUCONAZOLE] gave an MIC [17] of 0.5 µg/mL (≈ 1.63 µM), an MIC [18] of 0.5 µg/mL (≈ 1.63 µM) and an MIC [19] of 1 µg/mL (≈ 3.27 µM). It also gave an MIC [20] of 0.5 µg/mL (≈ 1.63 µM), an MIC [21] of 0.25 µg/mL (≈ 0.816 µM) and an MIC [22] of over 64 µg/mL. The MIC [23] was 512 µg/mL (≈ 1670 µM), the MIC [24] was over 1020 µg/mL and the MIC [25] was over 1020 µg/mL. It also gave an MIC [26] of over 4 µg/mL, an MIC [27] of over 4 µg/mL and a Survival [28] of 13.1 days. The Survival [29] was 11.7 days and the Survival [30] was 2.3 days.
